{"source": "ChEMBL document CHEMBL3745667", "about": "“Identification of Noncompetitive Inhibitors of Cytosolic 5'-Nucleotidase II Using a Fragment-Based Approach” (J Med Chem, 2015)", "key": {"[1]": {"biological_target": "T1, Cytosolic purine 5'-nucleotidase (Homo sapiens, UniProt P49902)", "T1 sequence (P49902 whole entry, the tested form may be a part)": "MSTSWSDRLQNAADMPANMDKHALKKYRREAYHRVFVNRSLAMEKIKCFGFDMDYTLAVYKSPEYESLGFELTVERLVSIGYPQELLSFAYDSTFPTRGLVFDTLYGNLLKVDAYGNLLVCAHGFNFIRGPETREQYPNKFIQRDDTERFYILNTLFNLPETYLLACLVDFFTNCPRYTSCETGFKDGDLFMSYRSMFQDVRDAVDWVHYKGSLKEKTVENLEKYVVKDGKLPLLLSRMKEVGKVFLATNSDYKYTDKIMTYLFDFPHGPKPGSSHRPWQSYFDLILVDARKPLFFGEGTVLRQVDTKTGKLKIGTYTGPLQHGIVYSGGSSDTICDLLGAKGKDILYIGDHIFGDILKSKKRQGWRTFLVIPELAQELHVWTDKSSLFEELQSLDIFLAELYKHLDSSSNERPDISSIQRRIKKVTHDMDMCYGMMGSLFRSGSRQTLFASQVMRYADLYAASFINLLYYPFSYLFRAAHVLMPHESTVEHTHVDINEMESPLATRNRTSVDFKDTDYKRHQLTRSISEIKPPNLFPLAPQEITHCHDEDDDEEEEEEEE", "test": "Inhibition of recombinant N-terminal truncated human cytosolic 5'-nucleotidase-2 assessed as inhibition of inosine 5'-monophosphate hydrolysis at 1 mM by rapid green malachite assay", "summary_of_the_method": "(§1)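 Purified recombinant N-terminally truncated cN-II expressed in E. coli, with IMP as substrate. Released phosphate was read by green malachite colorimetry. Inhibitor was tested at a single level, 0.2 mM or 1 mM. Compounds that are not water-soluble were added in DMSO, not exceeding 2% final.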"}, "[2]": {"biological_target": "T1, Cytosolic purine 5'-nucleotidase", "test": "Inhibition of recombinant N-terminal truncated human cytosolic 5'-nucleotidase-2 assessed as inhibition of inosine 5'-monophosphate hydrolysis at 0.2 mM by rapid green malachite assay", "summary_of_the_method": "as §1"}, "[3]": {"test_system": "RL", "test": "Antiproliferative activity against human RL cells after 72 hrs by MTT assay", "assay_type": "functional, cell-based", "summary_of_the_method": "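MTT assay on RL human follicular lymphoma cells treated with a range of compound concentrations for 72 h. IC50 calculated with CompuSyn and given as the mean ± SEM of at least three independent experiments.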"}, "[4]": {"test_system": "RL", "test": "Antiproliferative activity against human RL cells after 72 hrs by MTT assay in presence of fludarabine", "assay_type": "functional, cell-based"}, "[5]": {"test_system": "RL", "test": "Antiproliferative activity against human RL cells after 72 hrs by MTT assay in presence of cladribine", "assay_type": "functional, cell-based"}, "[6]": {"test_system": "RL", "test": "Antiproliferative activity against human RL cells after 72 hrs by MTT assay in presence of clofarabine", "assay_type": "functional, cell-based"}, "[7]": {"biological_target": "T1, Cytosolic purine 5'-nucleotidase", "test": "Inhibition of recombinant N-terminal truncated human cytosolic 5'-nucleotidase-2 assessed as inhibition of inosine 5'-monophosphate hydrolysis by steady state kinetics with HPLC quantification"}}, "note": "pIC50, pKi: −log10 of the molar value.", "data": [{"molecule": "Oc1ccc(-c2ccc(O)cc2)cc1", "values": [{"measurement": "inhibition", "setting": "[1]", "result": 8, "unit": "%"}]}, {"molecule": "Oc1ccc2ccc(O)cc2c1", "values": [{"measurement": "inhibition", "setting": "[1]", "result": 40, "unit": "%"}]}, {"molecule": "OCc1nc2ccccc2[nH]1", "values": [{"measurement": "inhibition", "setting": "[1]", "result": 11, "unit": "%"}]}, {"molecule": "Nc1ccccc1-c1ccccc1", "values": [{"measurement": "inhibition", "setting": "[1]", "result": 36, "unit": "%"}]}, {"molecule": "c1ccc(N2CCNCC2)nc1", "values": [{"measurement": "inhibition", "setting": "[1]", "result": 0.5, "unit": "%"}]}, {"molecule": "Nc1nc(Cl)c2nc[nH]c2n1", "values": [{"measurement": "inhibition", "setting": "[1]", "result": 23, "unit": "%"}]}, {"molecule": "Oc1ccccc1-c1ccccc1", "values": [{"measurement": "inhibition", "setting": "[1]", "result": 19, "unit": "%"}]}, {"molecule": "c1ccc(CNc2ncnc3[nH]cnc23)cc1", "values": [{"measurement": "inhibition", "setting": "[1]", "result": 20, "unit": "%"}]}, {"molecule": "Nc1ccc(-c2ccc(N)c(O)c2)cc1O", "values": [{"measurement": "inhibition", "setting": "[1]", "result": 23, "unit": "%"}]}, {"molecule": "O=C1c2ccc(S(=O)(=O)O)cc2C(=O)c2ccc(S(=O)(=O)O)cc21", "values": [{"measurement": "inhibition", "setting": "[2]", "result": 20, "unit": "%"}, {"measurement": "pIC50", "setting": "[3]", "result": 2.98}, {"measurement": "CI95", "setting": "[4]", "result": 4.2}, {"measurement": "CI95", "setting": "[5]", "result": 0.4}, {"measurement": "CI95", "setting": "[6]", "result": 0.24}, {"measurement": "pKi", "setting": "[7]", "result": 2.70}]}, {"molecule": "c1ccc(-c2c[nH]cn2)cc1", "values": [{"measurement": "inhibition", "setting": "[1]", "result": 36, "unit": "%"}]}, {"molecule": "Nc1[nH]cnc2ncnc1-2", "values": [{"measurement": "inhibition", "setting": "[1]", "result": 19, "unit": "%"}]}, {"molecule": "OC(c1ccccc1)c1ccccc1", "values": [{"measurement": "inhibition", "setting": "[1]", "result": 2, "unit": "%"}]}, {"molecule": "Nc1cccc2cnccc12", "values": [{"measurement": "inhibition", "setting": "[1]", "result": 30, "unit": "%"}]}, {"molecule": "O=C(Nc1ncnc2nc[nH]c12)c1ccccc1", "values": [{"measurement": "inhibition", "setting": "[1]", "result": 28, "unit": "%"}]}]}
